This is an account of results in ChEMBL document CHEMBL4354837 (J Med Chem, 2020).

Calls of active or inactive are those of the source. The rule behind the calls is not given here. Square brackets hold non-standard residues; d marks the D form. Peptide text beside a SMILES is read from it. Some results are limits rather than exact numbers.

Experiment [1] has as its target T1, Melanocortin receptor 5 (Mus musculus, UniProt P41149). Nature of the experiment: Antagonist activity at mouse melanocortin receptor 5 expressed in HEK293 cells assessed as inhibition of NDP-MSH-induced cAMP accumulation incubated for 2 hrs by cAMP Alpha-screen assay based Schild analysis. Format: functional, cell-based. As to conditions: read-out: pA2 (converted). (Cyclic AMP is a second messenger, typically raised through Gs and lowered through Gi signalling.)

Experiment [2] deals with T2, Melanocortin receptor 3 (Mus musculus, UniProt P33033). In words: Antagonist activity at mouse melanocortin receptor 3 expressed in HEK293 cells assessed as inhibition of NDP-MSH-induced cAMP accumulation incubated for 2 hrs by cAMP Alpha-screen assay based Schild analysis. Format: functional, cell-based. To be noted: read-out: pA2 (converted). Summed up: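 NDP-MSH (10−6 to 10−12) plus antagonist at 10,000, 5,000, 1,000 and 500 nM, 2 h dark at room temperature. AlphaScreen cAMP read after lysis/bead step 2 h. Schild pA2; duplicates, at least three independent experiments.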
T2 sequence (P33033 whole entry): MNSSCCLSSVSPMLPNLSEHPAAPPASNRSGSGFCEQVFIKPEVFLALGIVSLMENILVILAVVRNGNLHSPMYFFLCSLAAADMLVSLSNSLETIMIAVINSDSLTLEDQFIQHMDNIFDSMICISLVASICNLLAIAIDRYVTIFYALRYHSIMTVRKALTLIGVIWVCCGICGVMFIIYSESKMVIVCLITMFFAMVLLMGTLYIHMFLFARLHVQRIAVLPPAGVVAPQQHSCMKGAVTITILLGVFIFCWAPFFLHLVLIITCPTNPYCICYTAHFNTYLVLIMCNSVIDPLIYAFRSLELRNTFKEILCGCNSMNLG

Experiment [3] concerns the target T2, Melanocortin receptor 3. Nature of the experiment: Agonist activity at mouse melanocortin receptor 3 expressed in HEK293 cells assessed as stimulation of cAMP accumulation incubated for 2 hrs by cAMP Alpha-screen assay. Format: functional, cell-based.
Experiment [4] concerns the target Melanocortin receptor 4 (Mus musculus, UniProt P56450). In words: Agonist activity at mouse melanocortin receptor 4 expressed in HEK293 cells assessed as stimulation of cAMP accumulation incubated for 2 hrs by cAMP Alpha-screen assay. Format: functional, cell-based.
Experiment [5] has as its target T2, Melanocortin receptor 3. Nature of the experiment: Displacement of [125I]-NDP-MSH from mouse melanocortin receptor 3 expressed in HEK293 cell mebranes incubated for 1 hr by automatic gamma counting method. The experiment is classed as cell-based.
In experiment [6] the target is Melanocyte-stimulating hormone receptor (Mus musculus) (UniProt Q01727). In words: Ratio of IC50 for MDE6-82-3c to IC50 for test compound for displacement of [125I]-NDP-MSH from mouse melanocortin receptor 1 expressed in HEK293 cell mebranes incubated for 1 hr by automatic gamma counting method. An outline of the steps:
(§1)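 Cells washed, lysed 10 min with 0.1 M NaOH/1% Triton X-100, then gamma-counted. Specific binding defined with unlabelled NDP-MSH and normalized to it. Duplicate wells, two experiments. IC50 by non-linear fit. Fold difference taken relative to the Asn-parent macrocycle control.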

The target in experiment [7] is T1, Melanocortin receptor 5. In words: Displacement of [125I]-NDP-MSH from mouse melanocortin receptor 5 expressed in HEK293 cell mebranes incubated for 1 hr by automatic gamma counting method. Format: cell-based.
In experiment [8] the target is Melanocyte-stimulating hormone receptor (Mus musculus) (UniProt Q01727). Nature of the experiment: Agonist activity at mouse melanocortin receptor 1 expressed in HEK293 cells assessed as stimulation of cAMP accumulation at 100 uM incubated for 2 hrs by cAMP Alpha-screen assay relative to control. The experiment is classed as functional, cell-based.
Sequence of Melanocyte-stimulating hormone receptor (Mus musculus) (Q01727 whole entry, looked up): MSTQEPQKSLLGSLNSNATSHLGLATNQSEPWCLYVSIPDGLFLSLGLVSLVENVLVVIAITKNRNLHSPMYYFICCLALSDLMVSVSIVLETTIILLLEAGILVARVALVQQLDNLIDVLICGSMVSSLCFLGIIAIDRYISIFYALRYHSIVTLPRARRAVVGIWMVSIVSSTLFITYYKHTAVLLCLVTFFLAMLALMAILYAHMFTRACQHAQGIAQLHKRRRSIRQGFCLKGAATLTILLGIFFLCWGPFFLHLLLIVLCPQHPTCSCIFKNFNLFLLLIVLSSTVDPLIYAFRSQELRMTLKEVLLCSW
The target of experiment [9] is Melanocortin receptor 4 (Mus musculus) (UniProt P56450). Nature of the experiment: Ratio of IC50 for MDE6-82-3c to IC50 for test compound for displacement of [125I]-NDP-MSH from mouse melanocortin receptor 4 expressed in HEK293 cell mebranes incubated for 1 hr by automatic gamma counting method. An outline of the steps: as §1
Sequence of Melanocortin receptor 4 (Mus musculus) (P56450 whole entry): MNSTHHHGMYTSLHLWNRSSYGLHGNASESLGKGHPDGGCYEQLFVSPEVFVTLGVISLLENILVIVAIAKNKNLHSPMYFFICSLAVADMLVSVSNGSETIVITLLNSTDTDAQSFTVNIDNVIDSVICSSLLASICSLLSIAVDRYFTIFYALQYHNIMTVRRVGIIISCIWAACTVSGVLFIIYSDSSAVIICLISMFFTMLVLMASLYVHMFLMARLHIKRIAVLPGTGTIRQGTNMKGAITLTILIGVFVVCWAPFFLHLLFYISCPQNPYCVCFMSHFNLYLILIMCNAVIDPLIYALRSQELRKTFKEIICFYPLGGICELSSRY
Experiment [10] deals with T3, Melanocortin receptor 4 (Homo sapiens, UniProt P32245). In words: Inverse agonist activity at human melanocortin receptor 4 expressed in HEK293 cells assessed as inhibition of basal cAMP accumulation incubated for 2 hrs by cAMP Alpha-screen assay. The experiment is classed as functional, cell-based. Summed up:
(§2)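 AlphaScreen cAMP assay in stably transfected HEK293 cells, with 10,000 cells/well in IBMX-containing HBSS/HEPES buffer pH 7.4. Peptide alone, up to 100 μM, 2 h at room temperature in the dark, then 2 h lysis/detection. Inverse agonism taken as percent decrease of cAMP from basal, relative to maximal NDP-MSH signal, at 100 μM. Duplicates, three independent experiments.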

The target of experiment [11] is Melanocortin receptor 5 (Mus musculus) (UniProt P41149). Nature of the experiment: Inverse agonist activity at mouse melanocortin receptor 5 expressed in HEK293 cells assessed as inhibition of basal cAMP accumulation at 100 uM incubated for 2 hrs by cAMP Alpha-screen assay relative to control. The experiment is classed as functional, cell-based. Summed up: as §2
Sequence of Melanocortin receptor 5 (Mus musculus) (P41149 whole entry): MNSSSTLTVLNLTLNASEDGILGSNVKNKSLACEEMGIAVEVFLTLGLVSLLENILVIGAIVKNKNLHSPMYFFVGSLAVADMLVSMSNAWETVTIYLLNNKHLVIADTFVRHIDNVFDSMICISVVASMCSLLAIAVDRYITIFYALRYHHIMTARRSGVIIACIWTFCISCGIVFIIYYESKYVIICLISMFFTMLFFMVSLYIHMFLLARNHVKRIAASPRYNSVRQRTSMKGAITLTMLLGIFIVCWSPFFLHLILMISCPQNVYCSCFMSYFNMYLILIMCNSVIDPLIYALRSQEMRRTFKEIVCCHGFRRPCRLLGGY

The target of experiment [12] is T3, Melanocortin receptor 4. In words: Ratio of IC50 for MDE6-82-3c to IC50 for test compound for displacement of [125I]-NDP-MSH from human melanocortin receptor 4 expressed in HEK293 cell membranes incubated for 1 hr by automatic gamma counting method. An outline of the steps:
as §1
Background: Loss of bound radioactivity is the signal in a displacement assay; it reports binding, not function.

T3 sequence (P32245 whole entry): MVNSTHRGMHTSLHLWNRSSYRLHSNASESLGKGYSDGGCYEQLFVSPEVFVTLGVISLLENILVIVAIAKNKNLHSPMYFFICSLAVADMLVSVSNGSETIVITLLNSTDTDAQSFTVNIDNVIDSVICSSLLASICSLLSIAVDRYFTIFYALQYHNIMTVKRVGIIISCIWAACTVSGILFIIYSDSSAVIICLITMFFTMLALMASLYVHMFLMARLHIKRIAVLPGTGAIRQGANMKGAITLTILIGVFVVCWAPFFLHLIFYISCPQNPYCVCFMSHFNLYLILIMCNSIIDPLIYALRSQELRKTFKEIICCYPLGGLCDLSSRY
T1 sequence (P41149 whole entry): as the sequence (P41149 whole entry) above
Sequence of Melanocortin receptor 4 (Mus musculus, UniProt P56450) (P56450 whole entry): as the sequence (P56450 whole entry) above

Turning to `C[C@@H]1NC(=O)[C@H](CC(N)=O)NC(=O)[C@H](Cc2ccccc2)NC(=O)[C@H](Cc2ccccc2)NC(=O)[C@H](CS)NC(=O)[C@@H]2CCCN2C(=O)[C@H]2CCCN2C(=O)[C@H](Cc2ccccc2)NC1=O` (cyclo(PCFFNAF[dP])), the Kb in experiment [1] and in [2] was greater than 10 µM each time. The EC50 in experiment [3] and in [4] was greater than 100 µM throughout. Moreover, the IC50 in experiment [5] and in [7] was greater than 100 µM throughout. Besides, the Ratio IC50 in experiment [6] was found to be 3; in experiment [9], 90; in experiment [12], 300. Also, the Activity in [8] stood at 46%. Moreover, the result in experiment [10] was inactive. Moreover, the inhibition in experiment [11] was 32%.

The EC50 is the concentration giving half of the maximal effect. One may read the IC50 as the concentration at which inhibition is half-maximal. A lower IC50 goes with greater potency. As usually defined, the inhibition is the relative decrease from the control value, in per cent.
